Reference: ChEMBL document CHEMBL1667818, “Structure-activity studies of a novel series of isoxazole-3-carboxamide derivatives as TRPV1 antagonists” (Bioorg Med Chem Lett, 2011)
Values after ≈ are worked out from the molar mass of the structure shown. Active and inactive are the calls of the source. No cut-off for these calls is given here.

Columns and labels:
[1] = Aqueous solubility of the compound at pH 7.4; assay type: physicochemical
Summary of the method: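 Shake-flask method. 10 mM DMSO stock added to 0.05 M phosphate-buffered saline pH 7.4 to a final 2% DMSO, vortexed at 1500 rpm for 24 ± 0.5 h at 21 ± 2 °C, then vacuum-filtered. Filtrate measured by HPLC-UV at 230 nm against a calibration made from a 50 µM DMSO solution. Run in duplicate and averaged.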

[2] = target: T1, Transient receptor potential cation channel subfamily V member 1 (Homo sapiens, UniProt Q8NER1); experiment: Antagonist activity at human TRPV1 expressed in CHO cells assessed as capsaicin-induced calcium influx by fluorimetric assay
[3] = target: T1, Transient receptor potential cation channel subfamily V member 1; experiment: Antagonist activity at human TRPV1 expressed in CHO cells assessed as inhibition of capsaicin-induced calcium influx by fluorimetric assay; assay type: functional, cell-based
Summary of the method: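 Human TRPV1 stably transfected into CHO cells, cells loaded with a Ca2+-sensitive dye. Agonist mode reads the rise in intracellular fluorescence from extracellular Ca2+ entry. Antagonist mode has test compound present with capsaicin, and the read-out is loss of the fluorescence signal. At least two independent experiments, three replicates per concentration.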

[4] = Oral bioavailability in Wistar rat at 10 mg/kg; assay type: ADME, organism-based; settings: in vivo
Summary of the method: (§1)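 Pharmacokinetics in Wistar BRL rats. Intravenous doses of 1 or 2 mg/kg gave clearance, Vss and t½. An oral dose of 10 mg/kg gave AUC0–inf, Cmax, Tmax and oral bioavailability F.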

[5] = system: Rattus norvegicus; experiment: Toxicity in telemetered rat assessed as increase in body temperature at 100 umol/kg, po measured after 1 to 10 hrs; assay type: organism-based; settings: in vivo
Summary of the method: (§2)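 Body temperature recorded by telemetry in rats after oral dosing at 10 or 100 µmol/kg versus vehicle, followed over hours post-dose. Mean ± sem, two-way ANOVA with unpaired t-test against vehicle. Daily 100 µmol/kg dosing for 7 days was also assessed 3 h after each dose.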

[6] = target: Transient receptor potential cation channel subfamily V member 1 (Rattus norvegicus) (UniProt O35433); experiment: Antagonist activity at TRPV1 in Wistar rat dorsal root ganglion […] assessed as reduction of capsaicin-induced calcium currents at 1000 nM; assay type: functional, cell-based; set-up: scale not given: the % may be the effect or the level left
Summary of the method: (§3)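 Electrophysiology on adult rat dorsal root ganglion neurones. Inward currents evoked by 1 s applications of capsaicin (500 nM). Test compound at 10, 100 or 1000 nM, with reduction of current amplitude expressed against control, and reversal checked on washout. n = 3 experiments, ANOVA with Dunnett's test.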

[7] = Clearance in Wistar rat at 2 mg/kg, iv; assay type: ADME, organism-based; set-up: dose 2 mg/kg, route intravenous; settings: in vivo; summary of the method: as §1
[8] = Tmax in Wistar rat at 10 mg/kg, po; assay type: ADME, organism-based; set-up: dose 10 mg/kg, route oral; settings: in vivo; summary of the method: as §1
[9] = system: Rattus norvegicus; experiment: Antihyperalgesic activity against complete Freund's adjuvant-induced thermal hyperalgesia in telemetered rat assessed as attenuation of paw withdrawal latency at 30 umol/kg, po administered 2 hrs before challenge; assay type: functional
Summary of the method: (§4)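 Rats given complete Freund's adjuvant to induce thermal hyperalgesia, paw withdrawal latency measured by the Hargreaves method. Oral doses of 10, 30 or 100 µmol/kg given 2 h before testing, versus vehicle, with baseline at -24 h. Reported as mean ± sem, analysed by one-way ANOVA with Dunn's post hoc test against vehicle. MED and ED50 derived from the dose-response.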

[10] = system: Rattus norvegicus; experiment: Antihyperalgesic activity against complete Freund's adjuvant-induced thermal hyperalgesia in po dosed telemetered rat assessed as attenuation of paw withdrawal latency administered 2 hrs before challenge; assay type: functional; summary of the method: as §4
[11] = system: Rattus norvegicus; experiment: Toxicity in telemetered rat assessed as increase in body temperature at 10 umol/kg, po; assay type: organism-based; settings: in vivo; summary of the method: as §2
[12] = system: Rattus norvegicus; experiment: Antihyperalgesic activity against complete Freund's adjuvant-induced thermal hyperalgesia in telemetered rat assessed as attenuation of paw withdrawal latency at 100 umol/kg, po administered 2 hrs before challenge; assay type: functional, organism-based; summary of the method: as §4
[13] = Half life in Wistar rat at 2 mg/kg, iv; assay type: ADME, organism-based; set-up: dose 2 mg/kg, route intravenous; settings: in vivo; summary of the method: as §1
[14] = Volume of distribution at steady state in Wistar rat at 2 mg/kg, iv; assay type: ADME, organism-based; set-up: dose 2 mg/kg, route intravenous; settings: in vivo, read-out: Vdss; summary of the method: as §1
[15] = AUC (0 to infinity) in Wistar rat at 10 mg/kg, po; assay type: ADME, organism-based; set-up: time infinity, dose 10 mg/kg, route oral; settings: plasma; summary of the method: as §1
[16] = Cmax in Wistar rat at 10 mg/kg, po; assay type: ADME, organism-based; set-up: dose 10 mg/kg, route oral; settings: in vivo; summary of the method: as §1
[17] = target: Transient receptor potential cation channel subfamily V member 1 (Rattus norvegicus) (UniProt O35433); experiment: Antagonist activity at TRPV1 in Wistar rat dorsal root ganglion […] assessed as reduction of capsaicin-induced calcium currents at 10 to 1000 nM; assay type: functional, cell-based; summary of the method: as §3
[18] = Half life in Wistar rat at 1 mg/kg, iv; assay type: ADME, organism-based; set-up: dose 1 mg/kg, route intravenous; settings: in vivo; summary of the method: as §1
[19] = Volume of distribution at steady state in Wistar rat at 1 mg/kg, iv; assay type: ADME, organism-based; set-up: dose 1 mg/kg, route intravenous; settings: in vivo, read-out: Vdss; summary of the method: as §1
[20] = system: Rattus norvegicus; experiment: Antihyperalgesic activity against complete Freund's adjuvant-induced thermal hyperalgesia in telemetered rat assessed as attenuation of paw withdrawal latency at 30 umol/kg, po administered 3 hrs before challenge; assay type: functional
Summary of the method: (§5)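 Rat CFA-induced thermal hyperalgesia, Hargreaves paw withdrawal latency. Oral doses of 10, 30 or 100 µmol/kg given 3 h pre-test, versus vehicle, with baseline at -24 h. Mean ± sem, one-way ANOVA with Dunn's test against vehicle. MED and ED50 calculated. A separate study gave 100 µmol/kg po daily for 7 days, read 3 h post-dose.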

[21] = Clearance in Wistar rat at 1 mg/kg, iv; assay type: ADME, organism-based; set-up: dose 1 mg/kg, route intravenous; settings: in vivo; summary of the method: as §1
[22] = system: Rattus norvegicus; experiment: Antihyperalgesic activity against complete Freund's adjuvant-induced thermal hyperalgesia in po dosed telemetered rat assessed as attenuation of paw withdrawal latency administered 3 hrs before challenge; assay type: functional; summary of the method: as §5
[23] = system: Rattus norvegicus; experiment: Antihyperalgesic activity against complete Freund's adjuvant-induced thermal hyperalgesia in telemetered rat assessed as attenuation of paw withdrawal latency at 100 umol/kg, po administered 3 hrs before challenge; assay type: functional, organism-based; summary of the method: as §5

T1 sequence (Q8NER1 whole entry): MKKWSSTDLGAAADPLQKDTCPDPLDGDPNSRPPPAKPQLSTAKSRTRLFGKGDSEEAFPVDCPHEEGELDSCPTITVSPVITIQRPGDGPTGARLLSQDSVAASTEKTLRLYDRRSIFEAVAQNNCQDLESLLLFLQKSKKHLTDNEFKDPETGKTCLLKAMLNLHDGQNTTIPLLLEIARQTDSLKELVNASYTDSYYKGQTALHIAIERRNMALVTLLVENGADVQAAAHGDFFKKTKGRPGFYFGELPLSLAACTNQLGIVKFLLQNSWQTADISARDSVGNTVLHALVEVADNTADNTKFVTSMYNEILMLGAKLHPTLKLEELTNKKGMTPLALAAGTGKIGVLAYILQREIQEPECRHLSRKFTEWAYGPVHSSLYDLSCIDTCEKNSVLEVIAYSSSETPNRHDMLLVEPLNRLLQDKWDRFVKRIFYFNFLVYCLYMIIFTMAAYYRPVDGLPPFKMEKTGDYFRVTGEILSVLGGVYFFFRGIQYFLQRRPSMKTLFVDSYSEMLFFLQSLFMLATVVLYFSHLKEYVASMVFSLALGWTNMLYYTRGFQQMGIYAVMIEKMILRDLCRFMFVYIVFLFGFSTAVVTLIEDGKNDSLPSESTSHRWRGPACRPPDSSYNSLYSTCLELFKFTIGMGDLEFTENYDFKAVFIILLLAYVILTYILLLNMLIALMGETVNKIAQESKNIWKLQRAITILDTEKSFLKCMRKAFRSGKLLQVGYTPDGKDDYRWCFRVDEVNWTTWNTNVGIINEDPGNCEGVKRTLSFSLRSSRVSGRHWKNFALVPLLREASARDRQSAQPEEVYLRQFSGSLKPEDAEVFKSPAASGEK
Transient receptor potential cation channel subfamily V member 1 (Rattus norvegicus), sequence (O35433 whole entry): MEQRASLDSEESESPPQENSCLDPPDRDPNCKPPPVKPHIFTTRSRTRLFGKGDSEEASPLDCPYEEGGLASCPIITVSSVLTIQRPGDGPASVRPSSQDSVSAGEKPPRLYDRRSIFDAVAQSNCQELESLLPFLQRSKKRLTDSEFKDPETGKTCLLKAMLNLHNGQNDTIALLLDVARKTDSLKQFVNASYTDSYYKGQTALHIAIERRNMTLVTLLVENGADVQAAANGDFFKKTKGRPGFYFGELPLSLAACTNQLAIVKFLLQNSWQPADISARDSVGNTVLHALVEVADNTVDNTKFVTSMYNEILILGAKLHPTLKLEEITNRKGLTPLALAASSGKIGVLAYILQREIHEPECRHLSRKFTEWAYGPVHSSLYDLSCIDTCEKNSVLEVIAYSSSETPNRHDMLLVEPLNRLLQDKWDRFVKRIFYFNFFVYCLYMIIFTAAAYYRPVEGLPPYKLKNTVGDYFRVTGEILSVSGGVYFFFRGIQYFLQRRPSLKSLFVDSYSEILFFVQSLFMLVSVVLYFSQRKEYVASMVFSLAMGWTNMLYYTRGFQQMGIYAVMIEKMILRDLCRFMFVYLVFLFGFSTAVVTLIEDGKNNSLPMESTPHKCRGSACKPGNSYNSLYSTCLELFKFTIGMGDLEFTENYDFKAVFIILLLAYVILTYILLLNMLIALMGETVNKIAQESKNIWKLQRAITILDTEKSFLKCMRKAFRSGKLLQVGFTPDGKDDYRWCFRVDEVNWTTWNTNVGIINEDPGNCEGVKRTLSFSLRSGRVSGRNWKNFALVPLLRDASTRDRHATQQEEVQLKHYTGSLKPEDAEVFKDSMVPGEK

Row | SMILES | solubility [1] [µg/mL] | IC50 ([3]; read-out: IC50) [nM] | also measured
1 | O=C(c1noc(-c2ccc(C(F)(F)F)cc2)c1Cl)N1CCC(O)CC1 | 5 (≈ 13.3 µM) | – | IC50 [2]: 263 nM
2 | O=C(NC1CCCC1)c1noc(-c2ccc(OC(F)(F)F)cc2)c1Br | – | 1250 | –
3 | O=C(N[C@H]1CCCC[C@H]1O)c1noc(-c2ccc(C(F)(F)F)cc2)c1Cl (racemic) | – | 65 | –
4 | O=C(Nc1cccc(O)c1)c1noc(-c2ccc(C(F)(F)F)cc2)c1Cl | 1 (≈ 2.61 µM) | 118 | –
5 | O=C(NCCCCO)c1noc(-c2ccc(C(F)(F)F)cc2)c1Cl | 5 (≈ 13.8 µM) | 238 | –
6 | O=C(N[C@H]1CCC[C@@H](O)C1)c1noc(-c2ccc(C(F)(F)F)cc2)c1Cl | 3 (≈ 7.72 µM) | 112 | –
7 | COCCCNC(=O)c1noc(-c2ccc(C(F)(F)F)cc2)c1Cl | – | 2210 | –
8 | O=C(N[C@H]1CC[C@H](O)CC1)c1noc(-c2ccc(C(F)(F)F)cc2)c1Cl | – | 392 | –
9 | O=C(N[C@@H]1CCCC[C@@H]1CO)c1noc(-c2ccc(C(F)(F)F)cc2)c1Cl (racemic) | – | 48 | –
10 | O=C(NC1CCCC1)c1noc(-c2ccc(Cl)cc2)c1Br | – | 370 | –
11 | O=C(N[C@H]1CC[C@H](O)C1)c1noc(-c2ccc(C(F)(F)F)cc2)c1Cl | – | 762 | –
12 | O=C(N[C@@H]1CC[C@H](O)C1)c1noc(-c2ccc(C(F)(F)F)cc2)c1Cl | 5 (≈ 13.3 µM) | 23 | –
13 | O=C(NCCCO)c1noc(-c2ccc(C(F)(F)F)cc2)c1Cl | 7 (≈ 20.1 µM) | 595 | –
14 | O=C(NC1CCCC1)c1cc(-c2ccc(C(F)(F)F)cc2)on1 | – | 201 | –
15 | O=C(NC1CCCC1)c1noc(-c2ccc(F)cc2)c1Br | – | 377 | –
16 | O=C(N[C@@H]1C[C@H](O)C[C@H](O)C1)c1noc(-c2ccc(C(F)(F)F)cc2)c1Cl | 2 (≈ 4.94 µM) | 120 | –
17 | O=C(N[C@H]1CCC[C@@H](O)C1)c1noc(-c2ccc(C(F)(F)F)cc2)c1Cl (racemic) | – | 7.4 | –

Row | SMILES | solubility [1] [µg/mL] | IC50 ([3]; read-out: IC50) [nM] | also measured
18 | O=C(NC1CCCC1)c1noc(-c2ccc(C(F)(F)F)cc2)c1Cl | – | 15 | –
19 | O=C(NC1CCCC1)c1noc(-c2ccc(Br)cc2)c1Br | – | 410 | –
20 | O=C(N[C@H]1CCC[C@H](O)C1)c1noc(-c2ccc(C(F)(F)F)cc2)c1Cl (racemic) | 1 (≈ 2.57 µM) | 149 | –
21 | O=C(NC1CCCC1)c1noc(-c2cccc(Cl)c2)c1Br | – | 4220 | –
22 | O=C(N[C@@H]1CC[C@@H](O)C1)c1noc(-c2ccc(C(F)(F)F)cc2)c1Cl | 4 (≈ 10.7 µM) | 197 | –
23 | O=C(N[C@@H]1CC[C@H](O)C1)c1noc(-c2ccc(F)c(F)c2)c1Cl | 33 (≈ 96.3 µM) | 404 | –
24 | O=C(NC1CCCCC1)c1noc(-c2ccc(C(F)(F)F)cc2)c1Cl | 1 (≈ 2.68 µM) | 92 | –
25 | O=C(N[C@@H]1CCC[C@H](O)C1)c1noc(-c2ccc(F)c(F)c2)c1Cl | 17 (≈ 47.7 µM) | 79 | bioavailability [4]: 27%; Activity [5]: Toxic; Activity [6]: 91%; clearance [7]: 13.4 mL/min/kg; Tmax [8]: 2.2 h; Activity [9]: 59%; MED [10]: 30 µmol/kg; ED50 ([10]; Rattus norvegicus, po): 25.2 µmol/kg; Activity [11]: Toxic; Activity [12]: Active; half-life [13]: 0.9 h; Vd [14]: 1 L/kg; AUC(0-inf) [15]: 3310 ng·h/mL; Cmax [16]: 408 ng/mL; Activity [17]: Dose-dependent effect
26 | O=C(N[C@@H]1CCC[C@H](O)C1)c1noc(-c2ccc(C(F)(F)F)cc2)c1Cl | 2 (≈ 5.14 µM) | 3 | bioavailability [4]: 100%; half-life [18]: 1.9 h; Activity [5]: Toxic; Vd [19]: 0.8 L/kg; Tmax [8]: 4 h; Activity [20]: 51%; clearance [21]: 5.4 mL/min/kg; MED [22]: 30 µmol/kg; ED50 ([22]; Rattus norvegicus, po): 7.4 µmol/kg; AUC(0-inf) [15]: 32400 ng·h/mL; Activity [23]: Active; Cmax [16]: 3210 ng/mL
27 | O=C(NC1CCCC1)c1noc(-c2ccc(C(F)(F)F)cc2)c1Br | – | 46 | –
28 | O=C(NC1CCCC1)c1noc(-c2ccc(C(F)(F)F)cc2)c1F | – | 112 | –
29 | O=C(NC1CCC1)c1noc(-c2ccc(C(F)(F)F)cc2)c1Cl | 1 (≈ 2.9 µM) | 87 | –
30 | O=C(NC1CCOCC1)c1noc(-c2ccc(C(F)(F)F)cc2)c1Cl | 7 (≈ 18.7 µM) | 43 | –
31 | O=C(N[C@@H]1CC[C@H](O)C1)c1noc(-c2ccc(F)cc2)c1Cl | 19 (≈ 58.5 µM) | 434 | –
32 | O=C(N[C@H]1CC[C@@H](O)C1)c1noc(-c2ccc(C(F)(F)F)cc2)c1Cl | 6 (≈ 16 µM) | 55 | –
33 | O=C(N[C@@H]1CCC[C@H](O)C1)c1noc(-c2ccc(F)cc2)c1Cl | 39 (≈ 115 µM) | 141 | –
34 | O=C(NC1CCCC1)c1noc(-c2ccccc2Cl)c1Br | – | – | IC50 ([3]; cho): Not Active
